In ChEMBL document CHEMBL1124707, “N-phenyl-N'-pyridinylureas as anticonvulsant agents” (1990):

Species: Mus musculus
Test: Protective activity against Maximal Electroshock seizures(MES) at 60 min was determined
Format: functional
Details: 1 h

| Structure (SMILES) | ED50 [mg/kg] |
| --- | --- |
| O=C(Nc1ccncc1)Nc1c(Cl)cccc1Cl | 30 |

Species: Mus musculus
Test: Protective activity against Maximal Electroshock seizures(MES) in mice was determined at 90 min
Format: functional
Details: 1.5 h

| Structure (SMILES) | ED50 [mg/kg] |
| --- | --- |
| Cc1cccc(C)c1NC(=O)Nc1ccncc1 | 21 |

Species: Mus musculus
Test: Protective activity was determined against Maximal Electroshock seizures(MES) in mouse at 120 min
Format: functional
Details: 2 h
Procedure, shortened: (§1)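 Male Swiss-Webster mice (25–32 g, fed) were dosed orally, with the compound in water or in a 0.2% (hydroxymethyl)cellulose suspension and doses calculated as free base. Absence of tonic hind-limb extension counted as protection. Ten mice per dose were used, giving an ED50 with 95% confidence interval.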

| Structure (SMILES) | ED50 [mg/kg] |
| --- | --- |
| O=C1NC(=O)C(c2ccccc2)(c2ccccc2)N1 [PHENYTOIN] | 8.3 |

Species: Mus musculus
Test: Protective activity was determined against Maximal Electroshock seizures(MES) in mouse at 30 min
Format: functional
Details: 0.5 h
Procedure, shortened: as §1

| Structure (SMILES) | ED50 [mg/kg] |
| --- | --- |
| Cc1cccc(Cl)c1NC(=O)Nc1ccncc1 | 14 |

Tested on: Mus musculus
Test: The compound was tested for Ataxia(ATAX) by the inverted screen test after (ip) administration at 120 min
Format: functional
Details: 2 h

| Structure (SMILES) | ED50 [mg/kg] |
| --- | --- |
| Cc1cccc(C)c1NC(=O)Nc1ccncc1 | 138 |

Species: Mus musculus
Test: animal or person
Format: functional
Details: 0.5 h, read-out: MED

| Structure (SMILES) | minimal effective dose [mg/kg] |
| --- | --- |
| N#Cc1ccccc1NC(=O)Nc1ccncc1 | > 300 |
| O=C(Nc1ccncc1)Nc1ccccc1C(F)(F)F | 100 |
| O=C(Nc1ccncc1)Nc1ccccc1Br | 100 |
| Cc1ccc(NC(=O)Nc2ccncc2)cc1 | > 300 |
| Cc1cccc(Cl)c1NC(=O)Nc1c(C)cccc1Cl | > 300 |
| Cc1cccc(Cl)c1NC(=O)Nc1cccnc1 | 100 |
| Cc1cccc(C)c1NC(=O)Nc1ccc([N+](=O)[O-])cc1 | > 300 |
| O=C(Nc1ccccn1)Nc1c(Cl)cccc1Cl | > 300 |
| O=C(Nc1ccncc1)Nc1ccc(F)cc1 | 300 |
| O=C(Nc1ccncc1)Nc1ccc(Oc2ccccc2)cc1 | > 300 |
| Cc1cc(C)c(NC(=O)Nc2ccncc2)c(Cl)c1 | 100 |
| CCOC(=O)c1ccccc1NC(=O)Nc1ccncc1 | 300 |
| Cc1cccc(C)c1NC(=O)N1CCN(C)CC1 | 100 |
| Cc1cc(NC(=O)Nc2c(C)cccc2Cl)ccn1 | 30 |
| O=C(Nc1ccncc1)Nc1ccccc1[N+](=O)[O-] | 300 |
| CC(C)c1cccc(C(C)C)c1NC(=O)Nc1ccncc1 | > 300 |
| COc1ccccc1NC(=O)Nc1ccncc1 | 100 |
| CC(C)c1ccccc1NC(=O)Nc1ccncc1 | 100 |
| Cc1c(Cl)cccc1NC(=O)Nc1ccncc1 | > 300 |

| Structure (SMILES) | minimal effective dose [mg/kg] |
| --- | --- |
| CC(C)c1ccc(NC(=O)Nc2ccncc2)cc1 | > 300 |
| CC(=O)c1ccc(NC(=O)Nc2ccncc2)cc1 | > 300 |
| O=C(Nc1ccncc1)Nc1cccc(C(F)(F)F)c1 | > 300 |
| O=C(Nc1ccncc1)Nc1cccc([N+](=O)[O-])c1 | > 300 |
| O=C(Nc1ccncc1)Nc1c(Cl)cc(Cl)cc1Cl | 300 |
| O=C(Nc1ccncc1)Nc1ccc(Cl)cc1 | > 300 |
| Nc1ccc(NC(=O)Nc2ccncc2)cc1 | > 300 |
| O=C(Nc1ccncc1)Nc1ccccc1F | 100 |
| O=C(Nc1ccncc1)Nc1ccc(I)cc1 | > 300 |
| CCOC(=O)c1ccc(NC(=O)Nc2ccncc2)cc1 | > 300 |
| O=C(Nc1ccccc1)Nc1ccncc1 | 100 |
| Cc1cccc(C)c1NC(=O)Nc1ccccn1 | 300 |
| O=C(Nc1ccncc1)Nc1c(Cl)cccc1CO | > 300 |
| Cc1cccc(Cl)c1NC(N)=O | 100 |
| Cc1cccc(Cl)c1NC(=O)NCc1ccncc1 | > 300 |
| CN(C)c1ccccc1NC(=O)Nc1ccncc1 | 100 |
| O=C(Nc1ccncc1)Nc1ccccc1O | > 300 |
| Cc1ccccc1NC(=O)Nc1ccncc1 | 100 |
| O=C(Nc1ccncc1)Nc1c(Cl)cccc1Cl | 100 |

| Structure (SMILES) | minimal effective dose [mg/kg] |
| --- | --- |
| O=C(Nc1ccncc1)Nc1ccc(Cl)cc1Cl | > 300 |
| O=C(Nc1ccncc1)Nc1ccccc1Cl | 100 |
| Cc1cc(C)c(NC(=O)Nc2ccncc2)c(C)c1 | 30 |
| CC(C)NC(=O)Nc1ccncc1 | 300 |
| Cc1cccc(C)c1NC(=O)Nc1ccncc1 | 30 |
| O=C(Nc1ccncc1)Nc1ccccc1C(=O)O | > 300 |
| COc1cc(C)c(NC(=O)Nc2ccncc2)c(C)c1 | > 300 |
| O=C(Nc1ccncc1)Nc1c(Cl)cccc1C(F)(F)F | 100 |
| Cc1cccc(C)c1NC(=O)Nc1cccnc1 | 100 |
| Cc1cccc(NC(=O)Nc2ccncc2)c1 | > 300 |
| Cc1cccc(Cl)c1NC(=O)Nc1ccccn1 | 100 |
| CCc1cccc(CC)c1NC(=O)Nc1ccncc1 | 30 |
| Nc1ccccc1NC(=O)Nc1ccncc1 | > 300 |
| Cc1cccc(Cl)c1NC(=O)Nc1ccncc1 | 30 |
| O=C(Nc1cccnc1)Nc1c(Cl)cccc1Cl | > 300 |
| Cc1ccc(NC(=O)Nc2ccncc2)c(C)c1 | > 300 |
| O=C(Nc1ccncc1)Nc1ccccc1OCc1ccccc1 | > 300 |
| O=C(Nc1ccncc1)Nc1ccc([N+](=O)[O-])cc1 | > 300 |

Species: Mus musculus
Test: The compound was tested for protective activity against Maximal Electroshock seizures(MES) at 60 min in mice
Format: functional
Details: 1 h

| Structure (SMILES) | ED50 [mg/kg] |
| --- | --- |
| Cc1cccc(Cl)c1NC(=O)Nc1ccncc1 | 46 |

Tested on: Mus musculus
Test: The compound was tested for Ataxia(ATAX) by the inverted screen test, after intraperitoneal administration at 120 min
Format: functional
Details: ip, 2 h

| Structure (SMILES) | ED50 [mg/kg] |
| --- | --- |
| O=C(Nc1ccncc1)Nc1c(Cl)cccc1Cl | 293 |

Tested on: Mus musculus
Test: The compound was tested for Ataxia(ATAX) by the inverted screen test, after intraperitoneal administration at 120 min in mice
Format: functional
Details: ip, 2 h

| Structure (SMILES) | ED50 [mg/kg] |
| --- | --- |
| Cc1cccc(Cl)c1NC(=O)Nc1ccncc1 | 251 |

Tested on: Mus musculus
Test: The compound was tested for Ataxia(ATAX) by the inverted screen test, after oral administration in mouse at 120 min
Format: functional
Details: 2 h
Procedure, shortened: (§2)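 Mice were dosed orally, with doses calculated as free base. They were placed on an inverted square of wire mesh, and falling off was scored as impairment. Ten mice per dose were tested at the stated time, giving an ED50 with 95% confidence interval.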

| Structure (SMILES) | ED50 [mg/kg] |
| --- | --- |
| O=C1NC(=O)C(c2ccccc2)(c2ccccc2)N1 [PHENYTOIN] | 78 |

Tested on: Mus musculus
Test: The compound was tested for Ataxia(ATAX) by the inverted screen test, after oral administration in mouse at 60 min
Format: functional
Details: 1 h
Procedure, shortened: as §2

| Structure (SMILES) | ED50 [mg/kg] |
| --- | --- |
| Cc1cccc(Cl)c1NC(=O)Nc1ccncc1 | 210 |

Species: Mus musculus
Test: not given
Format: functional
Details: not given

| Structure (SMILES) | MAD [mg/kg] |
| --- | --- |
| N#Cc1ccccc1NC(=O)Nc1ccncc1 | 100 |
| O=C(Nc1ccncc1)Nc1ccccc1C(F)(F)F | 300 |
| O=C(Nc1ccncc1)Nc1ccccc1Br | >300 |
| Cc1ccc(NC(=O)Nc2ccncc2)cc1 | 100 |
| Cc1cccc(Cl)c1NC(=O)Nc1c(C)cccc1Cl | >300 |
| Cc1cccc(Cl)c1NC(=O)Nc1cccnc1 | 300 |
| Cc1cccc(C)c1NC(=O)Nc1ccc([N+](=O)[O-])cc1 | >300 |
| O=C(Nc1ccccn1)Nc1c(Cl)cccc1Cl | 100 |
| O=C(Nc1ccncc1)Nc1ccc(F)cc1 | 300 |
| O=C(Nc1ccncc1)Nc1ccc(Oc2ccccc2)cc1 | >300 |
| Cc1cc(C)c(NC(=O)Nc2ccncc2)c(Cl)c1 | >300 |
| CCOC(=O)c1ccccc1NC(=O)Nc1ccncc1 | >300 |
| Cc1cccc(C)c1NC(=O)N1CCN(C)CC1 | 300 |
| Cc1cc(NC(=O)Nc2c(C)cccc2Cl)ccn1 | 100 |
| O=C(Nc1ccncc1)Nc1ccccc1[N+](=O)[O-] | >300 |
| CC(C)c1cccc(C(C)C)c1NC(=O)Nc1ccncc1 | >300 |
| COc1ccccc1NC(=O)Nc1ccncc1 | >300 |
| CC(C)c1ccccc1NC(=O)Nc1ccncc1 | 300 |
| Cc1c(Cl)cccc1NC(=O)Nc1ccncc1 | >300 |

| Structure (SMILES) | MAD [mg/kg] |
| --- | --- |
| CC(C)c1ccc(NC(=O)Nc2ccncc2)cc1 | >300 |
| CC(=O)c1ccc(NC(=O)Nc2ccncc2)cc1 | >300 |
| O=C(Nc1ccncc1)Nc1cccc(C(F)(F)F)c1 | >300 |
| O=C(Nc1ccncc1)Nc1cccc([N+](=O)[O-])c1 | >300 |
| O=C(Nc1ccncc1)Nc1c(Cl)cc(Cl)cc1Cl | 300 |
| O=C(Nc1ccncc1)Nc1ccc(Cl)cc1 | >300 |
| Nc1ccc(NC(=O)Nc2ccncc2)cc1 | 300 |
| O=C(Nc1ccncc1)Nc1ccccc1F | 100 |
| O=C(Nc1ccncc1)Nc1ccc(I)cc1 | >300 |
| CCOC(=O)c1ccc(NC(=O)Nc2ccncc2)cc1 | >300 |
| O=C(Nc1ccccc1)Nc1ccncc1 | 300 |
| Cc1cccc(C)c1NC(=O)Nc1ccccn1 | >300 |
| O=C(Nc1ccncc1)Nc1c(Cl)cccc1CO | 300 |
| Cc1cccc(Cl)c1NC(N)=O | 300 |
| Cc1cccc(Cl)c1NC(=O)NCc1ccncc1 | >300 |
| CN(C)c1ccccc1NC(=O)Nc1ccncc1 | 100 |
| O=C(Nc1ccncc1)Nc1ccccc1O | >300 |
| Cc1ccccc1NC(=O)Nc1ccncc1 | >300 |
| O=C(Nc1ccncc1)Nc1c(Cl)cccc1Cl | >300 |

| Structure (SMILES) | MAD [mg/kg] |
| --- | --- |
| O=C(Nc1ccncc1)Nc1ccc(Cl)cc1Cl | >300 |
| O=C(Nc1ccncc1)Nc1ccccc1Cl | >300 |
| Cc1cc(C)c(NC(=O)Nc2ccncc2)c(C)c1 | 300 |
| CC(C)NC(=O)Nc1ccncc1 | 300 |
| Cc1cccc(C)c1NC(=O)Nc1ccncc1 | 100 |
| O=C(Nc1ccncc1)Nc1ccccc1C(=O)O | >300 |
| COc1cc(C)c(NC(=O)Nc2ccncc2)c(C)c1 | >300 |
| O=C(Nc1ccncc1)Nc1c(Cl)cccc1C(F)(F)F | 300 |
| Cc1cccc(C)c1NC(=O)Nc1cccnc1 | 300 |
| Cc1cccc(NC(=O)Nc2ccncc2)c1 | >300 |
| Cc1cccc(Cl)c1NC(=O)Nc1ccccn1 | >300 |
| CCc1cccc(CC)c1NC(=O)Nc1ccncc1 | 100 |
| Nc1ccccc1NC(=O)Nc1ccncc1 | >300 |
| Cc1cccc(Cl)c1NC(=O)Nc1ccncc1 | 300 |
| O=C(Nc1cccnc1)Nc1c(Cl)cccc1Cl | 300 |
| Cc1ccc(NC(=O)Nc2ccncc2)c(C)c1 | >300 |
| O=C(Nc1ccncc1)Nc1ccccc1OCc1ccccc1 | 30 |
| O=C(Nc1ccncc1)Nc1ccc([N+](=O)[O-])cc1 | >300 |

Species: Rattus norvegicus
Test: Protective activity was determined against Maximal Electroshock seizures(MES) in rat at 30 min
Format: functional
Details: 0.5 h
Procedure, shortened: (§3)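 Rats were dosed orally and tested against maximal electroshock, with the test time after dosing given per line. Doses were calculated as free base. ED50 is reported with 95% confidence interval.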

| Structure (SMILES) | ED50 [mg/kg] |
| --- | --- |
| O=C1NC(=O)C(c2ccccc2)(c2ccccc2)N1 [PHENYTOIN] | 30 |

Species: Rattus norvegicus
Test: Protective activity was determined against Maximal Electroshock seizures(MES) in rat at 60 min
Format: functional
Details: 1 h
Procedure, shortened: as §3

| Structure (SMILES) | ED50 [mg/kg] |
| --- | --- |
| Cc1cccc(Cl)c1NC(=O)Nc1ccncc1 | 9.2 |

Tested on: Rattus norvegicus
Test: The compound was tested for Ataxia(ATAX) by the inverted screen test, after oral administration in rat at 240 min
Details: 4 h

| Structure (SMILES) | ED50 [mg/kg] |
| --- | --- |
| Cc1cccc(Cl)c1NC(=O)Nc1ccncc1 | 408 |
| O=C1NC(=O)C(c2ccccc2)(c2ccccc2)N1 [PHENYTOIN] | > 300 |
